From article PMC2937276 (Molecular cancer therapeutics, 2010)

Tests used:
[1] = tested on: GBM culture GBM-1; assay: XTT cell proliferation assay; format: cell-based, Mouse; settings: mouse GBM culture GBM-1; 36 hours; mean of three experiments ± SD
In short: (§1)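 Primary human or mouse GBM cultures (DMEM, 10% FBS) were seeded at 5000 cells per 96-well well. Cells were cultured with test compound or vehicle for 36 h. Proliferation was read by XTT assay in quadruplicate. IC50 came from nonlinear-regression curve fitting.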

[2] = tested on: GBM culture 46; assay: XTT cell proliferation assay; format: cell-based, Mouse; settings: mouse GBM culture 46; 36 hours; mean of three experiments ± SD
In short: as §1

[3] = tested on: GBM culture 103; assay: XTT cell proliferation assay; format: cell-based, Mouse; settings: mouse GBM culture 103; 36 hours; mean of three experiments ± SD
In short: as §1

[4] = tested on: GBM culture 2414; assay: XTT cell proliferation assay; format: cell-based, Mouse; settings: mouse GBM culture 2414; 36 hours; mean of three experiments ± SD
In short: as §1

[5] = tested on: GBM culture 2415; assay: XTT cell proliferation assay; format: cell-based, Mouse; settings: mouse GBM culture 2415; 36 hours; mean of three experiments ± SD
In short: as §1

[6] = tested on: GBM culture GBM6; assay: XTT cell proliferation assay; format: cell-based, Human; settings: human GBM culture GBM6; 36 hours; mean of three experiments ± SD
In short: as §1

[7] = tested on: GBM culture 2736; assay: XTT cell proliferation assay; format: cell-based, Mouse; settings: mouse GBM culture 2736; 36 hours; mean of three experiments ± SD
In short: as §1

[8] = tested on: GBM culture 41; assay: XTT cell proliferation assay; format: cell-based, Mouse; settings: mouse GBM culture 41; 36 hours; mean of three experiments ± SD
In short: as §1

[9] = tested on: GBM culture GBM12; assay: XTT cell proliferation assay; format: cell-based, Human; settings: human GBM culture GBM12; 36 hours; mean of three experiments ± SD
In short: as §1

[10] = tested on: GBM culture GBM39; assay: XTT cell proliferation assay; format: cell-based, Human; settings: human GBM culture GBM39; 36 hours; mean of three experiments ± SD
In short: as §1

[11] = tested on: GBM culture GBM-2; assay: XTT cell proliferation assay; format: cell-based, Mouse; settings: mouse GBM culture GBM-2; 36 hours; mean of three experiments ± SD
In short: as §1

[12] = in vivo
[13] = tested on: GBM culture GBM8; assay: XTT cell proliferation assay; format: cell-based, Human; settings: human GBM culture GBM8; 36 hours; mean of three experiments ± SD
In short: as §1

[14] = tested on: GBM culture 42; assay: XTT cell proliferation assay; format: cell-based, Mouse; settings: mouse GBM culture 42; 36 hours; mean of three experiments ± SD
In short: as §1

[15] = tested on: GBM culture 102; assay: XTT cell proliferation assay; format: cell-based, Mouse; settings: mouse GBM culture 102; 36 hours; mean of three experiments ± SD
In short: as §1

[16] = tested on: GBM culture GBM22; assay: XTT cell proliferation assay; format: cell-based, Human; settings: human GBM culture GBM22; 36 hours; mean of three experiments ± SD
In short: as §1

[17] = tested on: GBM culture 69; assay: XTT cell proliferation assay; format: cell-based, Mouse; settings: mouse GBM culture 69; 36 hours; mean of three experiments ± SD
In short: as §1

[18] = in clinical evaluation for various cancers; cited from earlier work
[19] = tested on: GBM culture GBM43; assay: XTT cell proliferation assay; format: cell-based, Human; settings: human GBM culture GBM43; 36 hours; mean of three experiments ± SD
In short: as §1

[20] = tested on: GBM culture GBM59; assay: XTT cell proliferation assay; format: cell-based, Human; settings: human GBM culture GBM59; 36 hours; mean of three experiments ± SD
In short: as §1

[21] = tested on: GBM culture GBM15; assay: XTT cell proliferation assay; format: cell-based, Human; settings: human GBM culture GBM15; 36 hours; mean of three experiments ± SD
In short: as §1

[22] = tested on: GBM culture 2231; assay: XTT cell proliferation assay; format: cell-based, Mouse; settings: mouse GBM culture 2231; 36 hours; mean of three experiments ± SD
In short: as §1

[23] = tested on: GBM culture 2000; assay: XTT cell proliferation assay; format: cell-based, Mouse; settings: mouse GBM culture 2000; 36 hours; mean of three experiments ± SD
In short: as §1

[24] = tested on: GBM culture 2227; assay: XTT cell proliferation assay; format: cell-based, Mouse; settings: mouse GBM culture 2227; 36 hours; mean of three experiments ± SD
In short: as §1

C=CCNC1=C2C[C@@H](C)C[C@H](OC)[C@H](O)[C@@H](C)/C=C(\C)[C@H](OC(N)=O)[C@@H](OC)/C=C\C=C(/C)C(=O)NC(=CC1=O)C2=O [17-AAG, 17-allylamino-17-demethoxygeldanamycin, reference compound]
IC50 [1]: 208 ± 9.6 nM | IC50 [2]: 91.9 ± 1.4 nM | IC50 [3]: 794 ± 28.7 nM | IC50 [4]: 205 ± 13.1 nM | IC50 [5]: 329 ± 50.1 nM | IC50 [6]: 531.7 ± 5 nM | IC50 [7]: 381 ± 24.1 nM | IC50 [8]: 100 ± 5 nM | IC50 [9]: 2580 ± 166 nM | IC50 [10]: 241.7 ± 1.2 nM | IC50 [11]: 1100 ± 119 nM | accumulation in mouse brain ([12]; ip): rapidly declines to undetectable levels | Brain concentration ([12]; mouse): 2.6 ng/g | IC50 [13]: 8010 ± 543 nM | IC50 [14]: 166 ± 24.9 nM | IC50 [15]: 626.2 ± 6 nM | IC50 [16]: 4670 ± 148 nM | IC50 [17]: 91 ± 4.3 nM | toxicity on exposure [18]: dose-limiting hepatotoxicity | IC50 [19]: 86.9 ± 2.3 nM | IC50 [20]: 211 ± 11 nM | IC50 [21]: 110 ± 13.4 nM | IC50 [22]: 737 ± 72 nM | IC50 [23]: 345 ± 75.5 nM | IC50 [24]: 712 ± 54.4 nM
